Source: ChEMBL document CHEMBL1156715, “Synthesis of new 3-pyridinecarboxylates of potential vasodilation properties” (Eur J Med Chem, 2008)

tested on: Aorta; experiment: Vasodilation activity in Wistar rat thoracic aorta assessed as reduction of norepinephrine hydrochloride-induced contracture after 2 hrs; assay type: functional, tissue-based
Method in brief: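 Endothelium-denuded aortic preparations (functional endothelium removed, confirmed by <10% acetylcholine relaxation of pre-contracted aorta) equilibrated 2 h under 2 g resting tension. Contraction to norepinephrine hydrochloride (3 × 10^-7 to 3 × 10^-3 M) recorded isometrically before and after increasing test concentrations. DMSO stock 50 mg/ml; DMSO-only controls. IC50 = concentration giving 50% reduction of maximal norepinephrine contracture.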

Point of comparison: CCOC(=O)c1c(-c2ccc(F)cc2)cc(-c2ccccc2)nc1Nc1ccc(Cl)cc1, IC50 715 µM. Against it:
- CCOC(=O)c1c(-c2ccc(C)cc2)cc(-c2ccccc2)nc1Nc1ccc(OC)cc1 — 3.1-fold lower, 233 µM
- CCOC(=O)c1c(-c2ccc(F)cc2)cc(-c2ccccc2)nc1Nc1ccc(OC)cc1 — 2.8-fold lower, 254 µM
- CCOC(=O)c1c(-c2ccc(F)cc2)cc(-c2ccccc2)nc1Nc1ccccc1 — 1.9-fold lower, 367 µM
- CCOC(=O)c1c(-c2ccc(C)cc2)cc(-c2ccccc2)nc1Nc1ccc(Cl)cc1 — 2.7-fold lower, 266 µM
- CCOC(=O)c1c(-c2ccc(C)cc2)cc(-c2ccccc2)nc1N — 2.2-fold lower, 327 µM
- CCOC(=O)c1c(-c2ccc(C)cc2)cc(-c2ccccc2)nc1N1CCOCC1 — 2.1-fold lower, 340 µM
- CCOC(=O)c1c(-c2ccc(F)cc2)cc(-c2ccccc2)nc1N1CCOCC1 — 4.9-fold lower, 146 µM
- CCOC(=O)c1c(-c2ccc(F)cc2)cc(-c2ccccc2)nc1N — 2.1-fold lower, 335 µM
- CCOC(=O)c1c(-c2ccc(C)cc2)cc(-c2ccccc2)nc1N1CCN(c2nc(-c3ccccc3)cc(-c3ccc(C)cc3)c2C(=O)OCC)CC1 — 3.1-fold lower, 229 µM
- CCOC(=O)c1c(-c2ccc(F)cc2)cc(-c2ccccc2)nc1N1CCCCC1 — 2.1-fold lower, 346 µM
- CCOC(=O)c1c(-c2ccc(C)cc2)cc(-c2ccccc2)nc1N1CCCCC1 — 4.1-fold lower, 175 µM
